The subject of assay [1] is Saccharomyces cerevisiae. In words: Antimicrobial activity against Saccharomyces cerevisiae YCG198 harboring Saccharomyces cerevisiae Y8205 MATalpha PDR1delta::NAT PDR3 delta::URA3 assessed as growth inhibition at 100 uM after 18 hrs. Conditions: YCG198, 18 h, read-out: GI. The class given is functional. A digest of the protocol:
(§1)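 Stationary-phase yeast grown in synthetic complete medium, diluted to 5 × 10^5 cells/mL, then exposed 18 h at 30 °C to seven-point half-log dilutions from DMSO stocks (final 100 to 0.01 μM; one extended series topped at 300 μM). DMSO (1% or 3%) served as control. Growth was read as OD590, and residual growth = OD/OD_DMSO × 100. Mean ± standard error of two independent experiments in triplicate; IC50 from curve fit.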

Another assay has as its system HL-60. In words: Cytotoxicity against human HL60 cells assessed as growth inhibition after 2 days by MTT assay. To be noted: HL-60, 48 h. The class given is functional, cell-based.
Assay [2] deals with Saccharomyces cerevisiae. Nature of the assay: Antimicrobial activity against Saccharomyces cerevisiae YCG198 harboring Saccharomyces cerevisiae Y8205 MATalpha PDR1delta::NAT PDR3 delta::URA3 assessed as growth inhibition after 18 hrs. Conditions: YCG198, 18 h. The class given is functional, organism-based. A digest of the protocol: as §1
Assay [3] deals with Saccharomyces cerevisiae. Nature of the assay: Antimicrobial activity against wild type Saccharomyces cerevisiae YCG117 harboring Saccharomyces cerevisiae Y8205 MATalpha ura3delta0::NAT assessed as growth inhibition at 0.01 to 100 uM after 18 hrs. The class given is functional, organism-based. An outline of the steps:
as §1

Assay [4] deals with Saccharomyces cerevisiae. Nature of the assay: Antimicrobial activity against Saccharomyces cerevisiae YCG198 harboring Saccharomyces cerevisiae Y8205 MATalpha PDR1delta::NAT PDR3 delta::URA3 assessed as growth inhibition at 0.01 to 100 uM after 18 hrs. The class given is functional, organism-based. An outline of the steps:
as §1

Structures are written as SMILES. Activity calls are given as the source filed them. The rule behind the calls is not given here.

The results in this text go back to ChEMBL document CHEMBL1773041, “Lehualides E-K, cytotoxic metabolites from the Tongan marine sponge Plakortis sp” (J Nat Prod, 2011).

One may read the IC50 as the concentration that gives 50% inhibition. For the compound `COc1c(O)c(C)c(C/C=C(\C)CCCCCCc2ccccc2)oc1=O` [LEHUALIDE F], the inhibition of growth at 100 µM in the assay on Saccharomyces cerevisiae [1] is 60%. Besides, the IC50 with HL-60 is 6.2 µM; with Saccharomyces cerevisiae [2], 44 µM.

As for `COc1c(O)c(C)c(C/C=C(\C)CCCCCCCCc2ccccc2)oc1=O` [LEHUALIDE G], in the assay with Saccharomyces cerevisiae [1], the inhibition of growth at 100 µM was found to be 68%. In addition, in the assay on HL-60, the IC50 was found to be 5.4 µM. The “growth inhibition (GI)” value with Saccharomyces cerevisiae [3] is “inactive”.

For the compound `COc1c(C)c(CCCCCCCCCCSC(C)=O)oc(=O)c1OC` [LEHUALIDE H], in the assay with HL-60, the IC50 worked out at 14.6 µM. Besides, the “growth inhibition (GI)” value in the assay on Saccharomyces cerevisiae [4] and in the assay with Saccharomyces cerevisiae [3] was “inactive” each time.

For `COc1c(C)c(CCCCCCCCCCSC)oc(=O)c1OC` [LEHUALIDE I], the inhibition of growth at 100 µM in the assay on Saccharomyces cerevisiae [1] turned out to be 67%. The half-inhibitory concentration (IC50) in the assay with HL-60 is 10.8 µM. In the assay on Saccharomyces cerevisiae [3], the “growth inhibition (GI)” value was “inactive”.
